Source: ChEMBL document CHEMBL3627671, “Novel derivatives of nitro-substituted salicylic acids: Synthesis, antimicrobial activity and cytotoxicity” (Bioorg Med Chem, 2015)
Converted amounts (≈) assume the structure as drawn.

Columns and labels:
[1] = tested on: Mycobacterium tuberculosis; experiment: Antimycobacterial activity against Mycobacterium tuberculosis H37Rv 331/88 after 14 days; assay type: functional; settings: H37Rv 331/88, 336 h
[2] = tested on: Mycobacterium tuberculosis; experiment: Antimycobacterial activity against Mycobacterium tuberculosis H37Rv 331/88 after 21 days; assay type: functional; settings: H37Rv 331/88, 504 h
[3] = tested on: Mycobacterium avium; experiment: Antimycobacterial activity against Mycobacterium avium 330/80 after 14 days; assay type: functional; settings: 330/80, 336 h
[4] = tested on: Mycobacterium avium; experiment: Antimycobacterial activity against Mycobacterium avium 330/80 after 21 days; assay type: functional; settings: 330/80, 504 h
[5] = tested on: Mycobacterium kansasii; experiment: Antimycobacterial activity against Mycobacterium kansasii 235/80 after 7 days; assay type: functional; settings: 235/80, 168 h
Summary of the method: (§1)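 Šula's semisynthetic medium micromethod at 37 °C, read after 7, 14 and 21 days. The 1.0 McFarland suspension was diluted 10^-4. MIC determined. 6509/96 is a clinical isolate.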

[6] = tested on: Mycobacterium kansasii; experiment: Antimycobacterial activity against Mycobacterium kansasii 235/80 after 14 days; assay type: functional; settings: 235/80, 336 h; summary of the method: as §1
[7] = tested on: Mycobacterium kansasii; experiment: Antimycobacterial activity against Mycobacterium kansasii 235/80 after 21 days; assay type: functional; settings: 235/80, 504 h; summary of the method: as §1
[8] = tested on: Mycobacterium kansasii; experiment: Antimycobacterial activity against Mycobacterium kansasii 6509/96 after 7 days; assay type: functional; settings: 6509/96, 168 h; summary of the method: as §1
[9] = tested on: Mycobacterium kansasii; experiment: Antimycobacterial activity against Mycobacterium kansasii 6509/96 after 14 days; assay type: functional; settings: 6509/96, 336 h; summary of the method: as §1
[10] = tested on: Mycobacterium kansasii; experiment: Antimycobacterial activity against Mycobacterium kansasii 6509/96 after 21 days; assay type: functional; settings: 6509/96, 504 h; summary of the method: as §1
[11] = tested on: Staphylococcus aureus; experiment: Antibacterial activity against Staphylococcus aureus CCM 4516/08 after 24 hrs by microdilution broth method; assay type: functional; settings: CCM 4516/08, 24 h
[12] = tested on: Staphylococcus aureus; experiment: Antibacterial activity against Staphylococcus aureus CCM 4516/08 after 48 hrs by microdilution broth method; assay type: functional; settings: CCM 4516/08, 48 h
[13] = tested on: Staphylococcus aureus; experiment: Antibacterial activity against methicillin-resistant Staphylococcus aureus H 5996/08 after 24 hrs by microdilution broth method; assay type: functional; settings: H 5996/08, 24 h
[14] = tested on: Staphylococcus aureus; experiment: Antibacterial activity against methicillin-resistant Staphylococcus aureus H 5996/08 after 48 hrs by microdilution broth method; assay type: functional; settings: H 5996/08, 48 h
[15] = tested on: Staphylococcus epidermidis; experiment: Antibacterial activity against Staphylococcus epidermidis H 6966/08 after 24 hrs by microdilution broth method; assay type: functional; settings: H 6966/08, 24 h
Summary of the method: (§2)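 Mueller-Hinton broth microdilution (modified M07-A07), pH 7.4 (±0.2). Compounds dissolved in DMSO, tested at final 500 to 0.49 µmol/L. Inoculum in sterile water matched to 0.5 McFarland. Incubated in the dark, humid atmosphere, 35 °C, read at 24 and 48 h visually and at 540 nm. MIC taken as ≥95% growth reduction (IC95) versus control.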

[16] = tested on: Staphylococcus epidermidis; experiment: Antibacterial activity against Staphylococcus epidermidis H 6966/08 after 48 hrs by microdilution broth method; assay type: functional; settings: H 6966/08, 48 h; summary of the method: as §2
[17] = tested on: Enterococcus sp.; experiment: Antibacterial activity against Enterococcus sp. J 14365/08 after 24 hrs by microdilution broth method; assay type: functional; settings: J 14365/08, 24 h; summary of the method: as §2
[18] = tested on: Enterococcus sp.; experiment: Antibacterial activity against Enterococcus sp. J 14365/08 after 48 hrs by microdilution broth method; assay type: functional; settings: J 14365/08, 48 h; summary of the method: as §2
[19] = tested on: Escherichia coli; experiment: Antibacterial activity against Escherichia coli CCM4517 after 24 hrs by microdilution broth method; assay type: functional; settings: CCM4517, 24 h; summary of the method: as §2
[20] = tested on: Escherichia coli; experiment: Antibacterial activity against Escherichia coli CCM4517 after 48 hrs by microdilution broth method; assay type: functional; settings: CCM4517, 48 h; summary of the method: as §2
[21] = tested on: Klebsiella pneumoniae; experiment: Antibacterial activity against Klebsiella pneumoniae D 11750/08 after 24 hrs by microdilution broth method; assay type: functional; settings: D 11750/08, 24 h; summary of the method: as §2
[22] = tested on: Klebsiella pneumoniae; experiment: Antibacterial activity against Klebsiella pneumoniae D 11750/08 after 48 hrs by microdilution broth method; assay type: functional; settings: D 11750/08, 48 h; summary of the method: as §2
[23] = tested on: Klebsiella pneumoniae; experiment: Antibacterial activity against ESBL-positive Klebsiella pneumoniae J 14368/08 after 24 hrs by microdilution broth method; assay type: functional; settings: J 14368/08, 24 h; summary of the method: as §2
[24] = tested on: Klebsiella pneumoniae; experiment: Antibacterial activity against ESBL-positive Klebsiella pneumoniae J 14368/08 after 48 hrs by microdilution broth method; assay type: functional; settings: J 14368/08, 48 h; summary of the method: as §2
[25] = tested on: Pseudomonas aeruginosa; experiment: Antibacterial activity against Pseudomonas aeruginosa CCM 1961 after 24 hrs by microdilution broth method; assay type: functional; settings: CCM 1961, 24 h; summary of the method: as §2
[26] = tested on: Pseudomonas aeruginosa; experiment: Antibacterial activity against Pseudomonas aeruginosa CCM 1961 after 48 hrs by microdilution broth method; assay type: functional; settings: CCM 1961, 48 h; summary of the method: as §2
[27] = tested on: Candida albicans; experiment: Antifungal activity against Candida albicans ATCC 44859 after 24 hrs by microdilution broth method; assay type: functional; settings: ATCC 44859, 24 h
Summary of the method: (§3)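 CLSI M27-A3 broth microdilution in RPMI 1640 with glutamine, buffered to pH 7.0 with MOPS; DMSO diluent. Yeast inoculum 5 × 10^3 ± 0.2 CFU/mL. Moulds grown on Sabouraud agar 3–10 days before spore harvest, final inoculum 0.5-5 × 10^4 CFU/mL, checked in a Bürker chamber. Incubated dark, humid, 35 °C, read at 24 and 48 h visually and at 540 nm. MIC taken as ≥80% (yeasts) or ≥50% (filamentous) growth reduction versus control.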

[28] = tested on: Candida albicans; experiment: Antifungal activity against Candida albicans ATCC 44859 after 48 hrs by microdilution broth method; assay type: functional; settings: ATCC 44859, 48 h; summary of the method: as §3
[29] = tested on: Candida tropicalis; experiment: Antifungal activity against Candida tropicalis 156 after 24 hrs by microdilution broth method; assay type: functional; settings: Candida tropicalis, 156, 24 h; summary of the method: as §3
[30] = tested on: Candida tropicalis; experiment: Antifungal activity against Candida tropicalis 156 after 48 hrs by microdilution broth method; assay type: functional; settings: Candida tropicalis, 156, 48 h; summary of the method: as §3
[31] = tested on: Pichia kudriavzevii; experiment: Antifungal activity against Candida krusei E28 after 24 hrs by microdilution broth method; assay type: functional; settings: E28, 24 h; summary of the method: as §3
[32] = tested on: Pichia kudriavzevii; experiment: Antifungal activity against Candida krusei E28 after 48 hrs by microdilution broth method; assay type: functional; settings: E28, 48 h; summary of the method: as §3
[33] = tested on: Nakaseomyces glabratus; experiment: Antifungal activity against Candida glabrata 20/I after 24 hrs by microdilution broth method; assay type: functional; summary of the method: as §3
[34] = tested on: Nakaseomyces glabratus; experiment: Antifungal activity against Candida glabrata 20/I after 48 hrs by microdilution broth method; assay type: functional; summary of the method: as §3
[35] = tested on: Trichosporon asahii; experiment: Antifungal activity against Trichosporon asahii 1188 after 24 hrs by microdilution broth method; assay type: functional; settings: Trichosporon asahii, 1188, 24 h; summary of the method: as §3
[36] = tested on: Trichosporon asahii; experiment: Antifungal activity against Trichosporon asahii 1188 after 48 hrs by microdilution broth method; assay type: functional; settings: Trichosporon asahii, 1188, 48 h; summary of the method: as §3
[37] = tested on: Aspergillus fumigatus; experiment: Antifungal activity against Aspergillus fumigatus 231 after 24 hrs by microdilution broth method; assay type: functional; settings: Aspergillus fumigatus, 231, 24 h; summary of the method: as §3
[38] = tested on: Aspergillus fumigatus; experiment: Antifungal activity against Aspergillus fumigatus 231 after 48 hrs by microdilution broth method; assay type: functional; settings: Aspergillus fumigatus, 231, 48 h; summary of the method: as §3
[39] = tested on: Lichtheimia corymbifera; experiment: Antifungal activity against Absidia corymbifera 272 after 24 hrs by microdilution broth method; assay type: functional; settings: Lichtheimia corymbifera, 272, 24 h; summary of the method: as §3
[40] = tested on: Lichtheimia corymbifera; experiment: Antifungal activity against Absidia corymbifera 272 after 48 hrs by microdilution broth method; assay type: functional; settings: Lichtheimia corymbifera, 272, 48 h; summary of the method: as §3
[41] = tested on: Trichophyton mentagrophytes; experiment: Antifungal activity against Trichophyton mentagrophytes 445 after 24 hrs by microdilution broth method; assay type: functional; settings: Trichophyton mentagrophytes, 445, 24 h
[42] = tested on: Trichophyton mentagrophytes; experiment: Antifungal activity against Trichophyton mentagrophytes 445 after 48 hrs by microdilution broth method; assay type: functional; settings: Trichophyton mentagrophytes, 445, 48 h
[43] = tested on: HepG2; experiment: Cytotoxicity against human HepG2 cells after 24 hrs […]; assay type: cell-based; settings: HepG2, 24 h
[44] = Selectivity index, ratio of CI50 for human HepG2 cells to MIC100 for Mycobacterium tuberculosis H37Rv 331/88

## O=C(Nc1ccc(Cl)c(Cl)c1)c1cc([N+](=O)[O-])ccc1O
[1]
  MIC: 8 µM (≈ 2.62 µg/mL)
[2]
  MIC: 16 µM (≈ 5.23 µg/mL)
[3]
  MIC: 125 µM (≈ 40.9 µg/mL)
[4]
  MIC: 125 µM (≈ 40.9 µg/mL)
[5]
  MIC: 16 µM (≈ 5.23 µg/mL)
[6]
  MIC: 32 µM (≈ 10.5 µg/mL)
[7]
  MIC: 32 µM (≈ 10.5 µg/mL)
[8]
  MIC: 32 µM (≈ 10.5 µg/mL)
[9]
  MIC: 32 µM (≈ 10.5 µg/mL)
[10]
  MIC: 32 µM (≈ 10.5 µg/mL)
[11]
  MIC: 31.2 µM (≈ 10.2 µg/mL)
[12]
  MIC: 31.2 µM (≈ 10.2 µg/mL)
[13]
  MIC: 31.2 µM (≈ 10.2 µg/mL)
[14]
  MIC: 31.2 µM (≈ 10.2 µg/mL)
[15]
  MIC: 62.5 µM (≈ 20.4 µg/mL)
[16]
  MIC: 62.5 µM (≈ 20.4 µg/mL)
[17]
  MIC: 125 µM (≈ 40.9 µg/mL)
[18]
  MIC: 125 µM (≈ 40.9 µg/mL)
[19]
  MIC: > 500 µM
[20]
  MIC: > 500 µM
[21]
  MIC: > 500 µM
[22]
  MIC: > 500 µM
[23]
  MIC: > 500 µM
[24]
  MIC: > 500 µM
[25]
  MIC: > 500 µM
[26]
  MIC: > 500 µM
[27]
  MIC: > 500 µM
[28]
  MIC: > 500 µM
[29]
  MIC: > 500 µM
[30]
  MIC: > 500 µM
[31]
  MIC: > 500 µM
[32]
  MIC: > 500 µM
[33]
  MIC: > 500 µM
[34]
  MIC: > 500 µM
[35]
  MIC: > 500 µM
[36]
  MIC: > 500 µM
[37]
  MIC: > 500 µM
[38]
  MIC: > 500 µM
[39]
  MIC: > 500 µM
[40]
  MIC: > 500 µM
[41]
  MIC: 250 µM (≈ 81.8 µg/mL)
[42]
  MIC: 250 µM (≈ 81.8 µg/mL)
[43]
  IC50: 8.9 µM
[44]
  Selectivity Index: 0.556
